Measurements: publication PMC4987166 (Clinical cancer research : an official journal of the …, 2016)

Legend:
Ewing sarcoma cells = assay: Cell proliferation / cell viability IC50 at 48 h; assay type: cell-based; conditions: read-out: cell viability IC50; 48 h of treatment
Summary of the method: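 Ewing sarcoma cells (TC32/TC71), STR-authenticated, grown in RPMI 1640 with 10% FBS, 2mM L-Gln and penicillin/streptomycin. Cells exposed to test compound for 48 h and cell number recorded across a dose range. IC50 from non-linear regression over at least 3 independent experiments.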

TC71 xenograft [1] = assay: TC71 Ewing sarcoma xenograft in nude mice; assay type: in vivo
[2] = test system: EWS-FLI1 target genes (NR0B1); assay: Quantitative RT-PCR of NR0B1 and EWS-FLI1 target gene expression in TC32 cells; assay type: cell-based; conditions: for concentration showing equivalent suppression of EWS-FLI1 targets NR0B1, EZH2, and ID2: qPCR, 12 h
rat = assay: Rat toxicity: liver enzymes, liver synthetic function, hematopoiesis; conditions: in vivo, 8 mg/kg
[3] = Serum drug levels in mice; conditions: mouse, in vivo
γH2AX phosphorylation = assay: DNA damage by phosphorylation of γH2AX; assay type: cell-based; conditions: 50 nmol/L mithramycin, 50 nmol/L EC-8042 or 7.5 nmol/L EC-8105
[4] = test system: NR0B1 expression (EWS-FLI1 activity); assay: Immunofluorescence for NR0B1 in xenograft tumor tissue; assay type: in vivo, mouse; conditions: TC71 xenograft, day 3 of treatment, IP
HepG2 cells = assay: Time-lapse microscopy of HepG2 proliferation; assay type: cell-based; conditions: 50 nmol/L mithramycin, 50 nmol/L EC-8042 or 7.5 nmol/L EC-8105
[5] = test system: EWS-FLI1 target genes EZH2, NR0B1, and ID2; assay: Immunoblot of EWS-FLI1 downstream targets; assay type: cell-based; conditions: TC32 cells, 50 nmol/L, 18 h
CD-1 mice = assay: Maximum tolerated dose in healthy CD-1 mice; conditions: mouse, in vivo
TC71 xenograft [6] = conditions: TC32 and TC71 xenografts, 1 mg/kg IP M/W/F; cited from earlier work

Compound | IC50 (Ewing sarcoma cells) [nM] | tumor regression (TC71 xenograft [1]; 24 mg/kg IP (12% of the IP MTD)) | tumor growth rate less per day than the control (TC71 xenograft [1]; 24 mg/kg IP M/W/F, while being treated) [mm^3] | mean tumor size on day 11 of treatment (TC71 xenograft [1]; 24 mg/kg IP, control 3177 mm^3) [mm^3] | tumor growth less per day than the control (TC71 xenograft [1]; 24 mg/kg IV Q3D, while on treatment) [mm^3] | survival of treated cohort (TC71 xenograft [1]; 24 mg/kg IV, P <0.0001) | effect on panel of EWS-FLI1 target genes ([2]; Fig. 3B, legend: 15 nM for 18 h or 3 h) | concentration showing equivalent suppression of EWS-FLI1 targets NR0B1, EZH2, and ID2 [2] [nmol/L] | other toxicities (myelosuppression, compromise of liver synthetic function) (rat) | serum levels of drug [3] [µM] | DNA damage as measured by phosphorylation of γH2AX (γH2AX phosphorylation) | EWS-FLI1 activity in tumor tissue by NR0B1 immunofluorescent staining [4] | proliferation of HepG2 cells (HepG2 cells) | suppression of EWS-FLI1 targets EZH2, NR0B1, and ID2 at the protein level [5] | Intraperitoneal MTD (CD-1 mice; ip) [mg/kg] | Intravenous MTD (CD-1 mice; iv) [mg/kg] | fold change in NR0B1 expression ([2]; TC32 cells, 50 nmol/L, 12 hr, qPCR vs GAPDH) | xenograft tumor growth (TC71 xenograft [6])
CO[C@@H]([C@@H]1Cc2cc3cc(O[C@H]4CC(O[C@H]5CC(O)[C@H](O)C(C)O5)[C@H](O)C(C)O4)c(C)c(O)c3c(O)c2C(=O)[C@H]1O[C@H]1CC(O[C@H]2CC(O[C@H]3CC(O)[C@H](O)C(C)O3)[C@@H](O)C(C)O2)[C@H](O)C(C)O1)[C@@H](O)C(C)=O (stereo partly drawn) [EC-8042] | 37.8 | every tumor in every mouse showed some level of regression | 268.2 | 422.5 | 151 | extended the survival | All the EWS-FLI1 induced targets were suppressed and all the repressed targets were induced to a comparable extent as mithramycin | 50 | no evidence of other toxicities | 4.295 | no DNA damaging effects | clear suppression of EWS-FLI1 activity | neither EC-8105 or EC-8042 had any effect | suppressed | 200 | 64 |  | 
mithramycin [reference compound] | 15.5 |  |  |  |  |  |  | 50 |  |  |  |  |  | suppressed |  |  | 0.48 | markedly suppresses and even regresses tumor growth
